The source of these data is ChEMBL document CHEMBL1127788, “Iodinated 2-aminotetralins and 3-amino-1-benzopyrans: ligands for dopamine D2 and D3 receptors” (J Med Chem, 1994).

In assay [1] the target is T1, Sigma non-opioid intracellular receptor 1 (Rattus norvegicus, UniProt Q9R0C9). Briefly: Tested for the inhibitory activity against sigma receptor rat cerebellar. The gist of the method: (§1)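 Rat cerebellar homogenate (65–75 μg) with 0.3–0.5 nM [125I]-S-(-)-trans-7-OH-PIPAT plus 15 nM spiperone and varying inhibitor, 20 min at 25 °C. Nonspecific binding: 10 μM haloperidol. Vacuum filtration through PEI-presoaked glass fiber filters, washed with ice-cold 50 mM Tris-HCl pH 7.4.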
T1 sequence (Q9R0C9 whole entry): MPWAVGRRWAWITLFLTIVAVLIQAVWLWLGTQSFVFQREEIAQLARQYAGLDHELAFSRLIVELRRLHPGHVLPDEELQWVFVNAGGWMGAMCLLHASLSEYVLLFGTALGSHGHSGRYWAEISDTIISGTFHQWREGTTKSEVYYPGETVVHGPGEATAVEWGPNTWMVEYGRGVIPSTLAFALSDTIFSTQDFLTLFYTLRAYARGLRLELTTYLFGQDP

Assay [2] has as its target T2, D(2) dopamine receptor (Homo sapiens, UniProt P14416). As to the kind of experiment: Tested for the inhibitory activity against D2H (high-affinity states) receptor in infected HEK 293 cells. It is filed as cell-based, HEK293. The gist of the method: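 Competition binding on membranes of HEK293 cells expressing dopamine D2 receptors in high-affinity (G-protein coupled) states. Radioligand [125I]-R-(+)-trans-7-OH-PIPAT. […] Ki from iterative nonlinear least-squares curve fitting.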

The target of assay [3] is T2, D(2) dopamine receptor. As to the kind of experiment: Tested for the inhibitory activity against Dopamine D2 receptor in infected Sf9 cells. In kind it is cell-based. The gist of the method:
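Membranes from Sf9 cells infected with AcMNPVrD2 baculovirus (non-G-protein coupled, low-affinity D2). Drugs up to 10^-5 M displace 0.1 nM [125I]-NCQ298 in 50 mM Tris pH 7.4, 120 mM NaCl, protease inhibitors, BSA 1 mg/mL. Incubation 30 min at 37 °C, filtration, gamma counting. Nonspecific binding with 10 μM (+)-butaclamol or 1 μM 7-OH-DPAT. Ki by nonlinear least-squares fitting.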

The target in assay [4] is T3, 5-hydroxytryptamine receptor 1A (Rattus norvegicus, UniProt P19327).
T3 sequence (P19327 whole entry): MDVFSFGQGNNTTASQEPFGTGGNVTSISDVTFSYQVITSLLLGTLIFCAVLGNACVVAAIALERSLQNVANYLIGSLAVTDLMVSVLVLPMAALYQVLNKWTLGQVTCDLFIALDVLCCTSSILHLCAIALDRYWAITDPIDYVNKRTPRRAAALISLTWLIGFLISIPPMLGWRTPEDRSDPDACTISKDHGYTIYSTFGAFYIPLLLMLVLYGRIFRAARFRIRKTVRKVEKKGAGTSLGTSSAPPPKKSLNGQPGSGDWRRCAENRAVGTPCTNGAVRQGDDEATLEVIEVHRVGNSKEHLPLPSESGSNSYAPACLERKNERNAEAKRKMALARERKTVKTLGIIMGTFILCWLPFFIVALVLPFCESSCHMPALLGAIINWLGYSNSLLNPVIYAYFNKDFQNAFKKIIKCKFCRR
Briefly: Tested for the inhibitory activity against 5-hydroxytryptamine 1A receptor in rat hippocampal. In kind it is tissue-based, Hippocampus. The gist of the method: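 Rat hippocampal homogenate in ice-cold 50 mM Tris-HCl pH 7.4, spun at 20000g for 20 min. Pellet lysed in water, preincubated at 37 °C to remove endogenous serotonin, then resuspended in Tris with 2 mM MgCl2. Nonspecific binding: 10 μM 5-HT. Filtration, γ counting, Ki by LIGAND fit.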

The target of assay [5] is D(3) dopamine receptor (Homo sapiens, UniProt P35462). Briefly: Tested for the inhibitory activity against Dopamine D3 receptor in infected Sf9 cells. It is filed as cell-based. An outline of the steps: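 Membranes from Sf9 cells infected with AcMNPVrD3, in 50 mM Tris pH 7.4 with 120 mM NaCl, protease inhibitors and BSA 1 mg/mL. Nonspecific binding: 10 μM (+)butaclamol or 1 μM 7-OH-DPAT. Filtration onto PEI-soaked glass fiber, γ counting, LIGAND nonlinear fit.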
Chain of D(3) dopamine receptor (P35462 whole entry): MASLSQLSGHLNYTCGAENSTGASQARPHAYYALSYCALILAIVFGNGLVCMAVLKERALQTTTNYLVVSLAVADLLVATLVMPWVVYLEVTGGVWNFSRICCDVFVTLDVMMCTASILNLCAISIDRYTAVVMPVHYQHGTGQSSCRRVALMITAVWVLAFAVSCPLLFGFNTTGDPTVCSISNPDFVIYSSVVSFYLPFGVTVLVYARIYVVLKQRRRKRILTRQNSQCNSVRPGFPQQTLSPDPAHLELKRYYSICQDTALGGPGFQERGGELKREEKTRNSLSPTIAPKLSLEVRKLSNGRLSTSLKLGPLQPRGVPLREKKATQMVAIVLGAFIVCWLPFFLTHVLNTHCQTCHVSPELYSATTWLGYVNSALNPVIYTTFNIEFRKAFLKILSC

Assay [6] addresses T1, Sigma non-opioid intracellular receptor 1. As to the kind of experiment: tested for the inhibitory activity against sigma receptor rat cerebellar. The gist of the method:
as §1

T2 sequence (P14416 whole entry): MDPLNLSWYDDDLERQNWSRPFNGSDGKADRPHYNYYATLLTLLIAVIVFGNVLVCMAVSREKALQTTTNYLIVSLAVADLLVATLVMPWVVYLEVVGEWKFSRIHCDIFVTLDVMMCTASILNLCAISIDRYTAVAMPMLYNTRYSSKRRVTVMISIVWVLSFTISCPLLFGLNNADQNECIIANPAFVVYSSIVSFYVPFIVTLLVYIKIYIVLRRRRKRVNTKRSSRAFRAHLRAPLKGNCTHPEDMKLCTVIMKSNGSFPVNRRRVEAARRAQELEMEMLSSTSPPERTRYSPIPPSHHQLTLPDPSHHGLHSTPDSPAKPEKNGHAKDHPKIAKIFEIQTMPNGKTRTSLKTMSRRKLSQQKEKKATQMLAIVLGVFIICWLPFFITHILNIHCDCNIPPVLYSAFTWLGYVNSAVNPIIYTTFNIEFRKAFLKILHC

Consider `CCCN(C/C=C/I)C1CCc2ccc(O)cc2C1` (centres undefined), for which the figures for the Ki in assay [1], in assay [2] and in assay [3] were 0.0032 µM, 0.0066 µM and 0.265 µM, respectively.

For the compound `CCCN(C/C=C/I)C1COc2c(O)cccc2C1` (centres undefined), the Ki – broadly, the dissociation constant of the complex between target and ligand, obtained from inhibition or displacement – was 0.492 µM in assay [1], 1.27 µM in assay [4], 0.0314 µM in assay [5] and more than 5 µM in assay [3].

On to `CCCN(C/C=C/I)C1COc2ccc(O)cc2C1` (centres undefined), for which the Ki in assay [1] is more than 10 µM; in assay [4], 0.619 µM; in assay [5], 0.00669 µM; in assay [3] it was 0.784 µM.

As for `CCCN(C/C=C/I)C1CCc2c(O)cccc2C1` (centres undefined), the Ki is 1.24 µM in assay [1]; 0.0036 µM in assay [2]; 0.0479 µM in assay [4]; 0.00099 µM in assay [5]; 0.324 µM in assay [3].

The compound `CCCN(CCC)C1CCc2ccc(O)cc2C1` (centres undefined) registered a Ki in assay [1] of 0.0232 µM.

On to `Oc1ccc2c(c1)CC(NC/C=C/I)CC2` (centres undefined), for which the Ki in assay [6] came to 0.00168 µM; in assay [5], 0.0302 µM.

For the compound `CCCN(C/C=C/I)C1CCc2cc(O)ccc2C1` (centres undefined), the Ki in assay [1] was determined as 0.0284 µM; in assay [2] it was 0.0097 µM; in assay [4] it was 0.297 µM; in assay [5] it was 0.0022 µM; in assay [3] it was 0.547 µM.
